Experimental data as given in ChEMBL document CHEMBL4196063, “A novel synthetic peptide inspired on Lys49 phospholipase A2 from Crotalus oreganus abyssus snake venom active against multidrug-resistant clinical isolates” (2018).
Active and inactive are the calls of the source. No cut-off for these calls is given here. Where a SMILES comes first, the peptide text is derived from it.

What was measured:
[1] = tested on: Escherichia coli; experiment: Antibacterial activity against Escherichia coli ATCC 25922 at 5.95 to 190 uM after 24 hrs by CLSI broth microdilution method; type: functional, organism-based
Outline: (§1)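 Strains were kept frozen in MHB with 20% glycerol, subcultured in MHB, and grown on Mueller Hinton agar at 37 °C for a day. Peptide was dissolved in medium and serially diluted into MHB in 96-well plates, then bacterial suspension was added (1 × 10⁸ CFU/ml). Plates were held at 37 °C for 24 h and growth inhibition read at 595 nm. Runs were done at least three times, mean ± SD.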

[2] = tested on: Pseudomonas aeruginosa; experiment: Antibacterial activity against Pseudomonas aeruginosa 31NM at 575 uM after 24 hrs by agar well diffusion assay; type: functional, organism-based
Outline: (§2)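 Agar well diffusion followed Bauer/CLSI with minor changes. Strains were subcultured in MHB and grown on Mueller Hinton agar at 37 °C for a day. Wells were punched aseptically, and 100 μl of peptide in PBS (575 μM) was placed in each well. Plates were incubated at 37 °C for 24 h and inhibition halo diameters measured by caliper. Commercial antibiotics served as positive control, with at least three runs.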

[3] = tested on: Staphylococcus aureus; experiment: Antibacterial activity against Staphylococcus aureus BEC9393 at 575 uM after 24 hrs by agar well diffusion assay; type: functional, organism-based; outline: as §2
[4] = tested on: Pseudomonas aeruginosa; experiment: Antibacterial activity against Pseudomonas aeruginosa 31NM at 5.95 to 190 uM after 24 hrs by CLSI broth microdilution method; type: functional, organism-based; outline: as §1
[5] = tested on: Staphylococcus aureus; experiment: Antibacterial activity against Staphylococcus aureus rib1 at 5.95 to 190 uM after 24 hrs by CLSI broth microdilution method; type: functional, organism-based; outline: as §1
[6] = tested on: Pseudomonas aeruginosa; experiment: Growth inhibition of Pseudomonas aeruginosa ATCC 27853 at 5.95 uM after 24 hrs by CLSI broth microdilution method; type: functional; details: ATCC 27853, 24 h, read-out: GI
Outline: (§3)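 Broth microdilution per CLSI. Peptide dissolved in Mueller Hinton broth and serially diluted (5.95–190 μM tested) in MHB. Bacteria were subcultured in MHB and grown on Mueller Hinton agar at 37 °C for a day, then added at 1 × 10⁸ CFU/ml. Incubation 37 °C for 24 h, with growth read at 595 nm. Antibiotic positive and medium negative controls. At least three runs, mean ± SD.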

[7] = tested on: Staphylococcus aureus; experiment: Antibacterial activity against Staphylococcus aureus BEC9393 at 5.95 to 190 uM after 24 hrs by CLSI broth microdilution method; type: functional, organism-based; outline: as §1
[8] = tested on: Pseudomonas aeruginosa; experiment: Antibacterial activity against Pseudomonas aeruginosa ATCC 27853 at 5.95 to 190 uM after 24 hrs by CLSI broth microdilution method; type: functional, organism-based; outline: as §1
[9] = tested on: Staphylococcus aureus; experiment: Antibacterial activity against Staphylococcus aureus rib1 at 575 uM after 24 hrs by agar well diffusion assay; type: functional, organism-based; outline: as §2
[10] = tested on: Pseudomonas aeruginosa; experiment: Growth inhibition of Pseudomonas aeruginosa 31NM at 5.95 uM after 24 hrs by CLSI broth microdilution method; type: functional; details: read-out: GI; outline: as §3
[11] = tested on: Escherichia coli; experiment: Antibacterial activity against Escherichia coli ATCC 25922 at 575 uM after 24 hrs by agar well diffusion assay; type: functional, organism-based; outline: as §2
[12] = tested on: Pseudomonas aeruginosa; experiment: Antibacterial activity against Pseudomonas aeruginosa ATCC 27853 at 575 uM after 24 hrs by agar well diffusion assay; type: functional, organism-based; outline: as §2

SMILES	Activity [1]	Activity [2]	Activity [3]	Activity [4]	Activity [5]	inhibition of growth at 5.95 µM [6]	Activity [7]	Activity [8]	Activity [9]	inhibition of growth at 5.95 µM [10]	Activity [11]	Activity [12]
CC[C@H](C)[C@H](NC(=O)[C@H](CCCNC(=N)N)NC(=O)[C@H](Cc1ccc(O)cc1)NC(=O)[C@H](CCCCN)NC(=O)[C@@H](N)CCCCN)C(=O)N[C@@H](Cc1ccc(O)cc1)C(=O)N1CCC[C@H]1C(=O)N[C@@H](CCCCN)C(=O)N[C@@H](Cc1ccccc1)C(=O)N[C@@H](CC(C)C)C(=O)N[C@@H](CS)C(=O)N[C@@H](CCCCN)C(=O)N[C@@H](CCCCN)C(=O)O (H-KKYRIYPKFLCKK-OH)	Active	Active	Active	Active	Active	52%	Active	Active	Active	48%	Active	Active
CC(C)C[C@H](NC(=O)[C@H](Cc1ccccc1)NC(=O)[C@H](CCCCN)NC(=O)[C@@H]1CCCN1C(=O)[C@@H](N)Cc1ccc(O)cc1)C(=O)N[C@@H](CS)C(=O)N[C@@H](CCCCN)C(=O)N[C@@H](CCCCN)C(=O)N1CCC[C@H]1C(=O)O (H-YPKFLCKKP-OH)		inactive	inactive						inactive		inactive	inactive
